Bioassay records: PubChem BioAssay, several laboratories
This is one part of a sample in which hits are shown more often than they occur.
PKD1 kinase inh = inhibitors of human PKD1 kinase | Q15139 | PKD1 kinase fluorescence polarization assay | inhibition, % (concentration not given with the values) | 0.056% of 200,000 active
GSH fluor = compound fluoresces at 488/530 nm on GSH beads; fluorescence (KMESF) at 10 µM; 0.25% of 190,000 active; GSH beads flow cytometry, compound fluorescence 488/530 nm; stronger effect = higher value; AID 1776; in the data active = fluorescence above about 89;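 note: glutathione beads carrying GST-tagged Bcl family fusion proteins plus one bare bead set; values are compound well signal with DMSO vehicle wells as background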
ABCB1 block = human ABCB1 inhibition, ABCG2 as counter-screen; P08183; CCRF-Adr cells, JC-1 efflux, flow cytometry; inhibition, % at 6.6 µM; 0.067% of 190,000 active; AID 1326; in the data active = inhibition above about 40%;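 note: 0% = vehicle and 100% = reference inhibitor; higher value means more JC-1 retained so stronger ABCB1 efflux block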
Avidin fluor = compound fluoresces at 488/530 nm on avidin beads; compound fluorescence 488/530 nm, flow cytometry; stronger effect = higher value; fluorescence (KMESF) at 10 µM; 0.38% of 220,000 active; AID 1775; in the data active = fluorescence above about 47
L major viab = reduces viability of Leishmania major promastigotes. resazurin fluorescence viability. AID 1063. inhibition, % at 10 µM. 9% of 200,000 active;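 note: promastigotes grown with compound for 44 hours at 28 °C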
ABCG2 inh = inhibitors of human ABCG2 transporter, ABCB1 counter-screen | Q9UNQ0 | IgMXP3 cells, JC-1 efflux, flow cytometry | inhibition, % at 6.6 µM | 0.1% of 190,000 active;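 active = inhibition above 80%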;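 note: 0% = DMSO and 100% = nicardipine control wells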
Target sequence (Q9UNQ0 whole entry, looked up): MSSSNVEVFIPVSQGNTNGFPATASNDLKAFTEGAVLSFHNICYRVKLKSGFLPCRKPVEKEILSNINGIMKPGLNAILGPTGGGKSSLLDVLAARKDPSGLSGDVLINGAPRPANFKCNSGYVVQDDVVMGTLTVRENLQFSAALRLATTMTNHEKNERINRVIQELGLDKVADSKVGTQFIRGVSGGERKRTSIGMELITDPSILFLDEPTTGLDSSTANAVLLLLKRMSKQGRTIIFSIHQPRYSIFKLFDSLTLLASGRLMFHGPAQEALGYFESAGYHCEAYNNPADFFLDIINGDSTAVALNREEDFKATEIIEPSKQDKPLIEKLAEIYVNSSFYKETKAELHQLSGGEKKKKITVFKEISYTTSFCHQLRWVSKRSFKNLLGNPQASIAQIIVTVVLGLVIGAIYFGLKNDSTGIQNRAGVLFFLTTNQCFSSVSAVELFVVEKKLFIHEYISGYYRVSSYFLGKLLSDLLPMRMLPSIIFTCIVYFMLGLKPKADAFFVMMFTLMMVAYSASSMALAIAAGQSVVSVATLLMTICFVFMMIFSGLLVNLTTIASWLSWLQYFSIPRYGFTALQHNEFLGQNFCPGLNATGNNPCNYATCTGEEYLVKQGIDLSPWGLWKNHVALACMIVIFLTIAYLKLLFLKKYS
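Test system: IgMXP3 cells (ABCG2) mixed with DDAO far-red-labelled CCRF-Adr cells (ABCB1). Reagent: JC-1 transporter substrate. Compound dosing: single test compound dose, 6.6 µM final. Times: 10 min compound exposure, 25 °C. Detection: flow cytometry of retained JC-1 fluorescence. Read-out basis: efflux inhibition in percent versus controls. Controls: nicardipine and DMSO wells.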
* hit, by the source's call; x = no result given. Cut-off read from the data, not from the text of the source, unless noted: active = inhibition above about 50%; inactive = the rest.

SMILES	PKD1 kinase inh	GSH fluor	ABCB1 block	Avidin fluor	L major viab	ABCG2 inh
CCc1cccc(NC(=O)Cn2cc(C=O)c3ccccc32)c1	-1	14	-1	14	14	14
O=C(CNC1CCCCCC1)Nc1ccc(N2CCCC2)cc1	-4	7	1	31	19	4
CN=C1SC(CC(=O)Nc2cc(Cl)ccc2Cl)C(=O)N1C (centres undefined)	-3	35	0	6	-19	4
CCC(C)c1ccccc1NC(=O)COC(=O)CCc1cc(OC)c(OC)c(OC)c1 (centres undefined)	-3	4	2	11	51*	10
Cc1ccccc1Cn1nnc2c1C(=O)c1ccccc1C2=O	-1	19	1	9	18	2
COc1ccccc1NC(=O)CC1C(=O)NCCN1C(=O)Nc1ccc(Cl)c(Cl)c1 (centres undefined)	-5	14	1	8	67*	4
CCn1c(CC(=O)Nc2ccc(C)cc2)nnc1SCC(=O)NCCc1ccccc1	-8	15	1	49*	-4	4
Cc1cc(C)c(S(=O)(=O)N2CCCOC2CNC(=O)C(=O)NCCCn2ccnc2)c(C)c1 (centres undefined)	-7	10	0	14	54*	-4
O=S(=O)(c1ccc(-c2nnc(SCc3nnc(-c4ccccc4)o3)o2)cc1)N1CCCC1	-4	9	0	10	100*	1
CCOc1cc(/C=N/NC(=O)c2cccnc2)cc(Br)c1OCC(N)=O	6	10	0	11	-3	5
COc1ccc(Nc2ccc(N3C(=O)CCCC3=O)cc2[N+](=O)[O-])cc1OC	-15	4	0	13	88*	5
CCN(CC)CCCOC(=O)c1ccc(OC)cc1O	-7	10	1	9	74*	4
O=C1C2C(c3ccccc3)C=CC(c3ccccc3)C2C(=O)N1c1ccccn1 (centres undefined)	5	10	2	6	-6	9
COCc1nnc(NC(=O)c2ccc(S(=O)(=O)N3CCCc4ccccc43)cc2)o1	4	21	0	11	1	0
c1cnc2ccc(C(c3nnnn3C3CCCCC3)N3CCN(C4CCCCC4)CC3)cc2c1 (centres undefined)	-7	x	x	x	99*	x
C/C(=N\OC(=O)c1ccc(Br)cc1)c1ccccn1	-16	5	-1	7	88*	3
OCC1(CCCc2ccccc2)CCN(C2CCSCC2)CC1	-3	9	0	2	84*	1
Cc1ccc(C(=O)Nc2ccc3cn[nH]c3c2)cc1S(=O)(=O)N1CCCCC1	4	15	0	7	50*	0
CC(=O)c1cccc(N(C(=O)CNC(=O)c2ccco2)C(C(=O)NCc2ccco2)c2ccccc2)c1 (centres undefined)	-1	20	1	12	-6	2
CCOc1ccc(OCCCCNCCN)cc1	10	36	0	8	86*	3
CCCCN=c1sc(C(=O)OC)cc(=O)n1CCCC	-4	17	0	9	5	4
O=C(CN1CCOCC1)Nc1cccc(S(=O)(=O)N2CCCCCC2)c1	-10	9	0	20	-5	0
Cc1ccc(-c2csc(NC(=O)c3cc([N+](=O)[O-])ccc3N3CCOCC3)n2)cc1	-7	15	0	8	5	3
O=C(c1ccccc1)c1ccc(OCCCN2CCCCC2)cc1	-14	11	-4	10	99*	-6
O=C1CC(N2CCN(Cc3ccc4c(c3)OCO4)CC2)C(=O)N1c1cccc2ccccc12 (centres undefined)	1	21	1	12	62*	1
SMILES	PKD1 kinase inh	GSH fluor	ABCB1 block	Avidin fluor	L major viab	ABCG2 inh
COc1ccc(C(=O)c2c(C(F)(F)F)oc3c2C(=O)c2ccccc2C3=O)cc1	-1	16	0	8	100*	2
COc1ccc(S(=O)(=O)Nc2ccc(NC(C)=O)cc2)cc1Br	-3	15	0	11	-6	15
COc1cccc(C(=O)Nc2nnc(-c3ccc(Cl)cc3)o2)c1	x	x	x	9	x	x
CCC(C)NC(=O)NCc1ccccc1F (centres undefined)	-4	15	0	9	2	2
CCS(=O)(=O)N1CCN(c2ccccn2)CC1	0	12	0	29	92*	1
COc1cc(CN(C)Cc2ccccc2)cc(OC)c1O	-3	4	0	5	-2	1
c1ccc(C(c2ccccc2)c2noc(CN3CCN(C4CCCC4)CC3)n2)cc1	-7	15	0	13	84*	-2
CN(C(=O)CC(=O)Nc1ccc(Cl)c(Cl)c1)c1ccccc1	0	68	0	8	-1	10
O=C(CCN1CCN(C/C=C/c2ccccc2)CC1)Nc1ccc(Cl)cc1	6	15	2	10	76*	24
CC(C)N1C(=O)/C(=C/c2nc3ccccc3c(=O)n2-c2ccccc2)c2ccccc21	-8	17	3	29	100*	2
O=C(O)c1csc(N/N=C/c2ccc(Br)cc2)n1	7	67	0	8	-5	1
CCOC(=O)C1CCCN(C(=O)c2ccccc2SCCOC)C1 (centres undefined)	1	30	1	102*	-4	0
O=C(NCc1ccco1)C(C(=O)c1ccc(F)cc1)n1ccccc1=O (centres undefined)	-17	22	1	5	-7	4
Cc1ccc2nc(N(CCCN(C)C)C(=O)c3ccc(S(=O)(=O)N(C)C)cc3)sc2c1	-6	9	7	4	37	6
Cc1ccc(Cn2c(SCCN3CCCCC3)nc3c2c(=O)n(C)c(=O)n3C)cc1	-7	11	2	24	99*	2
CCOC(=O)Cc1csc(NS(=O)(=O)c2ccc(Cl)cc2)n1	-5	5	0	7	50*	2
Cc1cc(C)c2[nH]c(O)c(N=NC3=NC(=O)CS3)c2c1	x	x	x	124*	x	x
COc1cccc(NC(=O)CN(c2ccc([N+](=O)[O-])cc2)S(=O)(=O)c2ccccc2)c1	-1	16	2	15	98*	13
OCCC1CN(Cc2nc3ccccc3s2)CCN1CCc1ccccc1 (centres undefined)	0	19	1	14	84*	1
NC(=S)Nc1cccc2cccnc12	-3	23	1	13	89*	2
Cc1[nH]c2ccccc2c1CCN(Cc1cccs1)C(=S)Nc1ccccc1	-4	67	0	11	36	0
C#CCN(C)CC/C=C1\c2ccccc2CSc2ccccc21	-8	25	1	3	65*	-2
O=C(CSCc1ccccc1)N/N=C/c1ccc(OCC(=O)N2CCCCC2)cc1	-13	8	1	16	57*	8
